Measurements published in ChEMBL document CHEMBL1157353, “Synthesis and biological evaluation of (-)- and (+)-debromoflustramine B and its analogues as selective butyrylcholinesterase inhibitors” (J Med Chem, 2008).
The source made the active and inactive calls. The rule behind the calls is not given here.

Experiments:
Cholinesterase [1] = biological target: T1, Cholinesterase (Homo sapiens, UniProt P06276); assay: Inhibition of human plasma BChE after 20 mins by Ellman's method; format: cell-free
Method in brief: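 Human plasma BChE, Ellman method, in 0.1 M phosphate buffer pH 8.0 with 340 µM butyrylthiocholine iodide. Compounds were preincubated with enzyme for 20 min at 37 °C before substrate was added, and an enzyme-free blank corrected for nonenzymatic hydrolysis. Compounds were screened at 1 mM; those giving >30% inhibition were run at nine concentrations (10-3–10-7 M), three times in triplicate. IC50 came from probit-transformed % activity versus log concentration.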

Cholinesterase [2] = biological target: T1, Cholinesterase; assay: Inhibition of human plasma BChE at <10000 uM after 20 mins by Ellman's method; format: cell-free

T1 sequence (P06276 whole entry): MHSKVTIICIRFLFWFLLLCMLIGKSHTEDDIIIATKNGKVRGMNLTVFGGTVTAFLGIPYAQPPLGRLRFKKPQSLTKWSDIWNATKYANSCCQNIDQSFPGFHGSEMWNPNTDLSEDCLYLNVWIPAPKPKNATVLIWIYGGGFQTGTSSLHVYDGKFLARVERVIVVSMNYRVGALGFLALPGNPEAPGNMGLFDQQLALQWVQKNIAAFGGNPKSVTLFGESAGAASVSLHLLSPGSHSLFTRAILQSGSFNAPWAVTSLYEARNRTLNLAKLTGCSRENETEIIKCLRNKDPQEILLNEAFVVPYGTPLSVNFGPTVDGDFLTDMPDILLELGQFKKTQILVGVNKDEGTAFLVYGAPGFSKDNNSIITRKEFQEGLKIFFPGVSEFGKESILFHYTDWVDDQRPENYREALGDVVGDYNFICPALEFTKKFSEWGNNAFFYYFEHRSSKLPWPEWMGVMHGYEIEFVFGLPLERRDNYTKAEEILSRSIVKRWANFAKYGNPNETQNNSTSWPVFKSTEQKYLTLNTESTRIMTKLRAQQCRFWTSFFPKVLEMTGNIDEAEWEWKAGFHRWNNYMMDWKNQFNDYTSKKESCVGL

| SMILES | IC50 (Cholinesterase [1]) [µM] | Activity (Cholinesterase [2]) |
| --- | --- | --- |
| COc1ccc2c(c1)C1(CC=C(C)C)CCN(Cc3ccccc3)C1N2CC=C(C)C (configuration not stated) | 50 |  |
| CN1CCC2(Cc3ccncc3)c3ccccc3N(Cc3ccccc3)C12 (configuration not stated) |  | inactive |
| CC(C)=CCC12CCN(C)C1N(C)c1ccccc12 (configuration not stated) |  | inactive |
| CC(C)CCN1c2ccccc2C2(CCC(C)C)CCN(C)C12 (configuration not stated) |  | inactive |
| CN1CCC2(Cc3ccccc3)c3ccccc3N(Cc3ccccc3)C12 (configuration not stated) | 22.1 |  |
| COc1ccc2c(c1)C1(CC=C(C)C)CCN(C)C1N2CC=C(C)C (configuration not stated) | 4.59 |  |
| COc1ccc2c(c1)C1(CC=C(C)C)CCN(Cc3ccccc3)C1N2Cc1ccccc1 (configuration not stated) |  | inactive |
| CC(C)=CCN1c2ccccc2[C@]2(CC=C(C)C)CCN(C)[C@H]12 [(-)-DEBROMOFLUSTRAMINE B] | 1.37 | inactive |
| CN1CCC2(Cc3ccncc3)c3ccccc3N(Cc3ccncc3)C12 (configuration not stated) |  | inactive |
| CCCN1c2ccccc2C2(CCC)CCN(C)C12 (configuration not stated) |  | inactive |
| CC(C)=CCN1c2ccccc2C2(CC=C(C)C)CCN(C)C12 (racemic) [(+/-)-DEBROMOFLUSTRAMINE B] | 2.59 |  |
| CC(C)=CCN1CCC2(CC=C(C)C)c3ccccc3N(CC=C(C)C)C12 (configuration not stated) | 1.72 |  |
| CN1CCC2(C)c3ccccc3N(C)C12 (configuration not stated) |  | inactive |
| CCN1c2ccccc2C2(CC)CCN(C)C12 (configuration not stated) |  | inactive |
| CC(C)=CCN1c2ccccc2C2(CC=C(C)C)CCN(Cc3ccccc3)C12 (configuration not stated) |  | inactive |
| COc1ccc2c(c1)C1(Cc3ccccc3)CCN(C)C1N2Cc1ccccc1 (configuration not stated) | 5.89 |  |
| COc1ccc2c(c1)C1(Cc3ccccc3)CCN(Cc3ccccc3)C1N2Cc1ccccc1 (configuration not stated) |  | inactive |
| CC(C)=CCC12CCN(C)C1N(Cc1ccccc1)c1ccccc12 (configuration not stated) | 10 |  |
| COc1ccc2c(c1)C1(CC=C(C)C)CCN(C)C1N2Cc1ccccc1 (configuration not stated) | 7.54 |  |
| CC(C)=CCN1c2ccccc2C2(CC=C(C)C)CCNC12 (configuration not stated) [DEMETHYLDEBROMOFLUSTRAMINE B] | 0.26 |  |
| CC(C)=CCN1c2ccccc2[C@@]2(CC=C(C)C)CCN(C)[C@@H]12 [(+)-DEBROMOFLUSTRAMINE B] | 10300 |  |
